This is a sample that favours compounds with a hit; in the whole collection about 2.3% have one here.
TRPC4 agonist – activators of mouse TRPC4 channel, primary screen, Fluo4 calcium, HEK293 TRPC4beta/mu-opioid cells | Short transient receptor potential channel 4 (Mus musculus), Q9QUQ5 | Fluo4 calcium fluorescence; stronger effect = higher value | B-score at 10 µM | 310,000 compounds, 0.49% hits | AID 2237, 2010;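 active = B-score above 5 SD of library B-scores, and initial fluorescence ratio not above library mean plus 5 SD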;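 also: positive B-score marks a calcium rise read as TRPC4 activation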
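system = HEK293 cells stably co-expressing mouse TRPC4beta and mu-opioid receptor | schedule = Fluo4 dye loading 45 min at room temperature, 110 s recording | measure = B-scored integrated calcium fluorescence ratio | signal = Fluo4 calcium-sensitive dye fluorescence, kinetic, 1 Hz baseline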
TRPC6 act – mouse TRPC6 channel activators, primary screen, cell-based, HEK293, membrane potential dye; Short transient receptor potential channel 6 (Mus musculus), Q61143; B-score at 10 µM; 310,000 compounds, 0.13% hits; HEK293-TRPC6 membrane potential dye fluorescence; stronger effect = higher value;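 active = B-score of the integrated fluorescence ratio above library mean plus 3 SD, and starting fluorescence ratio within library mean plus 5 SD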;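 also: higher score means more depolarization so channel activation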
Target sequence (Q61143 whole entry, looked up): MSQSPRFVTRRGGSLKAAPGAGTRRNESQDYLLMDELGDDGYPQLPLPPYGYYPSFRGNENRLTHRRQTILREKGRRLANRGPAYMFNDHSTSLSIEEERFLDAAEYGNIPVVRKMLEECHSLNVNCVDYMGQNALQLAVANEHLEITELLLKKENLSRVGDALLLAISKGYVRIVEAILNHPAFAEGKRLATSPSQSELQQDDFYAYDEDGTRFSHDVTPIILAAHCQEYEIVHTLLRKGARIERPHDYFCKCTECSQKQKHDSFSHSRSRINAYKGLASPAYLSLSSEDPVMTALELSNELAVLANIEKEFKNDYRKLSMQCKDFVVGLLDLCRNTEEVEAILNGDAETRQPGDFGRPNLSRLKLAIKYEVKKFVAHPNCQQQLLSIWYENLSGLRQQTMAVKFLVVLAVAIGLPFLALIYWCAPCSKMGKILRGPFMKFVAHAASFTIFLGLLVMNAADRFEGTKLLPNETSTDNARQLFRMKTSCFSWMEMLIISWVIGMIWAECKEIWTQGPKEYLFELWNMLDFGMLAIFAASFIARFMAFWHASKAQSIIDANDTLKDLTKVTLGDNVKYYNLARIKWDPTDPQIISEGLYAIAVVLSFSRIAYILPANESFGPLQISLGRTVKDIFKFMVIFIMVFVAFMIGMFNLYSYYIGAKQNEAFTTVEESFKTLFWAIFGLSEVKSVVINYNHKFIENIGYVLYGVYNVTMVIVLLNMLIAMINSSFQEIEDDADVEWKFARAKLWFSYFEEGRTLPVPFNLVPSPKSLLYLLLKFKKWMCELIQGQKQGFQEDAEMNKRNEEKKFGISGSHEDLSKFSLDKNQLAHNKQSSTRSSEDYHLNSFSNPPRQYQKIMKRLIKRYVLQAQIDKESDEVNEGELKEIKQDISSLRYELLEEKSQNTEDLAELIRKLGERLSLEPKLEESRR
TRPC6 inh – mouse TRPC6 channel inhibitors, primary screen, cell-based, HEK293, membrane potential dye; ACh-evoked depolarization; stronger effect = lower value; B-score at 10 µM; AID 2553, 2010; 310,000 compounds, 1.1% hits;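 active = B-score under library mean minus 3 SD, initial fluorescence not abnormally high, positive integrated signal ratio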;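 also: B-score derived from integrated fluorescence ratio over the kinetic read; more negative B-score means stronger inhibition of depolarization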
TRPC4 block – inhibitors of mouse TRPC4 channel, primary screen, Fluo4 calcium, HEK293 TRPC4beta/mu-opioid cells | Short transient receptor potential channel 4 (Mus musculus), Q9QUQ5 | DAMGO-evoked Fluo4 calcium flux; stronger effect = lower value | B-score at 10 µM | 300,000 compounds, 0.39% hits | AID 2247, 2010;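 active = B-score over 3 SD under the library average, no early fluorescence shift, positive overall ratio signal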
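Material: HEK293 cells with stable TRPC4beta plus mu-opioid receptor expression; probe or stimulus: DAMGO in two steps, submaximal then maximal; technique: Fluo4 calcium fluorescence by kinetic imaging, 5 s 1 Hz baseline; measure: integrated fluorescence ratio relative to baseline, converted to per-well B score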
TRPC4 PAM – positive allosteric modulators of TRPC4, primary screen, cell-based, mouse TRPC4beta, HEK293 mu-opioid, Fluo-4 calcium; Short transient receptor potential channel 4 (Mus musculus), Q9QUQ5; DAMGO EC20, Fluo-4 Ca2+ flux; stronger effect = higher value; B-score at 10 µM; 310,000 compounds, 0.42% hits; AID 2227, 2009;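 active = B-score of calcium response area above 5 SD of library B-scores, with initial fluorescence ratio within 5 SD of library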
Of the large screens only hits and unclear results are named; the others gave an inactive call; ! = not active in a repeat.

Cc1ccc(CSc2nnc(-c3cccc(S(=O)(=O)N4CCOCC4)c3)n2C2CCCC2)cc1	TRPC4 PAM 18
O=C(NC(=S)Nc1ccc(N2CCCC2)cc1)c1ccc(F)cc1	none
O=C(C1=C[C@H](C2CC2)C[C@H](OCCCCO)O1)N1CCOCC1	none
COc1ccc(OC)c(NC(=O)c2cc(S(=O)(=O)N3CCCC3)cn2C)c1	none
Cc1[nH]c(=O)[nH]c(=O)c1S(=O)(=O)N1CCCC1	none
COC(=O)c1ccccc1NC(=O)c1cc[n+]([O-])cc1	none
CCn1nc([N+](=O)[O-])c(C(C#N)c2nc3cc(C(F)(F)F)ccc3s2)c(Cl)c1=O (configuration not stated)	TRPC6 inh -10.8
COCCNC(=O)c1ccc(CS(=O)(=O)c2ccc(OC)cc2)o1	none
C=CCNC(=O)c1c(Cl)cnn1-c1ccc(C)cc1	none
CC1(c2ccc([N+](=O)[O-])cc2)Nc2ccccc2S1 (configuration not stated)	none
CCOc1ncccc1C(=O)NCC(c1ccccc1)N(C)C (configuration not stated)	TRPC4 agonist 126
NS(=O)(=O)c1ccc(CCNC(=O)c2ccccc2-c2ccccc2)cc1	none
COCCNc1oc(/C=C/c2ccccc2)nc1C#N	none
Cc1csc(NC(=O)CSc2nnc(NC(=O)NC(C)(C)C)s2)n1	none
CCN1CCN(C(=O)c2cc3nc(-c4ccccc4)cc(C(F)(F)F)n3n2)CC1	none
COc1ccc2nc(NC(=O)CCc3cc(OC)c(OC)c(OC)c3)sc2c1	none
Cc1ncsc1CCOC(=O)c1cccc([N+](=O)[O-])c1	TRPC4 block -6!
CC(C)c1ccc(N2C(=O)CC(NNC(=O)c3cccnc3)C2=O)cc1 (configuration not stated)	none
CC1(c2ccccc2)NC(=O)N(CC(=O)Nc2nnc(C3CC3)s2)C1=O (configuration not stated)	none
c1ccc(CCNCCCOc2cccc3ccccc23)cc1	TRPC4 agonist 66
CCOc1ccccc1OCC(=O)Nc1cc(S(=O)(=O)N2CCCCC2)ccc1N1CCN(CC)CC1	TRPC4 agonist 89
O=C(N/N=C/c1cc([N+](=O)[O-])cc(Br)c1O)C12CC3CCC(CC(C3)C1)C2	TRPC4 agonist 136
Cc1cc(OCCN2CCCCC2)nc2ccccc12	TRPC4 PAM 17
CC(=O)c1ccc(NC(=O)CCC(=O)N2CC(C)Oc3ccc(C)cc32)cc1 (configuration not stated)	none
Cn1c(/N=C/c2ccccc2[N+](=O)[O-])nc2ccccc21	TRPC4 PAM 15
CCCN(CCC)CCCNC(=O)CCNS(=O)(=O)c1ccc(Br)cc1	TRPC4 agonist 76
OCCNc1nc(Nc2ccccc2)nc(Nc2ccccc2)n1	none
COCCNC(=O)C1CC(c2ccc(C(F)(F)F)cc2)=NO1 (configuration not stated)	none
C=CCN(C(=O)c1csnn1)C(C(=O)NCc1ccc(F)cc1)c1ccccc1F (configuration not stated)	none
CCCC(=O)NCCc1cc2ccc(C)c(C)c2[nH]c1=O	TRPC4 PAM 12
CC(C)Cc1ccc(C(C)C(=O)Nc2cccnc2)cc1 (configuration not stated)	TRPC4 agonist 45
CCOC(=O)Cn1c2c(c(=N)c3ccccc31)CCC2	none
OC(CNCCc1ccccc1)COc1ccc(OCC(O)CNCCc2ccccc2)cc1 (configuration not stated)	TRPC4 PAM 22
Cc1cc(-c2nn(-c3ccccc3F)cc2CNCCc2cnc[nH]2)c(C)s1	TRPC4 agonist 125
CC1(C)C(=O)OC(C(=O)c2ccc(C(C)(C)C)cc2)C(C)(C)C1=O (configuration not stated)	TRPC4 PAM 13
COc1cc(CNc2ccc3[nH]c(=O)[nH]c3c2)ccc1OCc1ccccc1Cl	TRPC4 PAM 12
NC(=O)C(c1cccc(Cl)c1)c1ncc(C(F)(F)F)cc1Cl (configuration not stated)	TRPC4 PAM 15
O=C(c1ccc(F)cc1)N1CCN(c2ccc([N+](=O)[O-])cc2-n2cccc2)CC1	TRPC4 PAM 24
Cc1cc(C)n(C(=O)Cn2nc([N+](=O)[O-])c(Br)c2C)n1	none
COc1cccc(CNC(=O)C2CCN(Cc3cnn(-c4ccccc4)c3-n3cccc3)CC2)c1	TRPC4 agonist 44
CCN1CCN(C(=O)c2ccc3c(c2)c(C)c(C)n3Cc2ccccc2)CC1	none
O=C(CN(C(=O)c1csnn1)c1cccc2c1CCCC2)NCc1ccccc1	none
C=CCc1ccccc1OCC(O)CN1CCN(Cc2ccc3c(c2)OCO3)CC1 (configuration not stated)	TRPC4 block -7!
CCCC(=O)NC(c1ccc(N(C)C)cc1)c1ccc2cccnc2c1O (configuration not stated)	none
CCOC(=O)C1(CCCc2ccccc2)CCN(Cc2cnn(C)c2)CC1	TRPC4 agonist 120
C=CCn1c(SCC(=O)Nc2sc3c(c2C#N)CCC3)nnc1C1COc2ccccc2O1 (configuration not stated)	none
Cc1sc2nc(CSc3ccccc3)nc(NCCN(C)C)c2c1C	TRPC4 agonist 176
CC(CNS(=O)(=O)c1ccc(Cl)cc1)n1cncn1 (configuration not stated)	none
COc1ccc(NC(=O)c2c(N)no[n+]2[O-])cc1	none
O=C(c1ccccc1F)N1CCN(c2ccc([N+](=O)[O-])c3ncccc23)CC1	none
Cc1c(N(C)S(=O)(=O)c2cccc(C(=O)NCC3CCCO3)c2)c(=O)n(-c2ccccc2)n1C (configuration not stated)	none
CCOc1cc2c3c(c1)C(C)=CC(C)(C)N3C(=O)C2=O	none
CCN(CCCNS(=O)(=O)c1cc(-c2cc(C)no2)ccc1C)Cc1ccccc1	TRPC4 agonist 175
COCC(C)n1c(SCC(=O)c2cc(C)n(C)c2C)nc2ccccc2c1=O (configuration not stated)	none
CSc1nsc(NC(=O)Cc2ccccc2)n1	TRPC4 block -6
O=C(CCN1CCN2CCCC2C1)N1c2ccccc2Sc2ccc(Cl)cc21 (configuration not stated)	none
COc1cc(C2NCCc3c2[nH]c2ccccc32)ccc1OC(C)C (configuration not stated)	TRPC6 inh -6.1
Cc1cc(C)c(S(=O)(=O)NCCCn2ccnc2)c(C)c1	TRPC4 agonist 68
CC(C)[C@H]1C(=O)Nc2ccccc2N1C(=O)N[C@@H](Cc1ccccc1)C(=O)N[C@H](C(=O)O)c1ccccc1	none
OCCC1CN(Cc2cccn2-c2cccnc2)CCN1CCc1ccccc1 (configuration not stated)	TRPC4 block -5
